In brackets after ≈: the same amount, converted by molar mass.
Legend:
Staphylococcus aureus [1] = experiment: The compound was tested for minimum inhibitory concentration required for inhibition of microbial growth in staphylococcus aureus at the Upjohn culture 6690; format: functional
Method in brief: (§1)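 Agar dilution in brain heart infusion agar with serial 2-fold compound dilutions. Organisms grown overnight on BHIA at 35 °C aerobically and suspended in TSB to 0.5 McFarland. The suspension is diluted 1:20 and spotted as 1-μL drops (~10^4 CFU). Plates incubated 18 h at 35 °C. MIC is the lowest concentration preventing visible growth.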

Klebsiella pneumoniae = experiment: The compound was tested for minimum inhibitory concentration required for inhibition of microbial growth in Klebsiella pneumoniae at the Upjohn culture; format: functional; method in brief: as §1
Pseudomonas aeruginosa [2] = experiment: The compound was tested for minimum inhibitory concentration required for inhibition of microbial growth in Pseudomonas aeruginosa at the Upjohn culture 95; format: functional; method in brief: as §1
Staphylococcus aureus [3] = experiment: The compound was tested for minimum inhibitory concentration required for inhibition of microbial growth in staphylococcus aureus at the Upjohn culture 76; format: functional; method in brief: as §1
Streptococcus pyogenes = experiment: The compound was tested for minimum inhibitory concentration required for inhibition of microbial growth in Streptococcus pyogenes at the Upjohn culture; format: functional; method in brief: as §1
[4] = The compound was tested for minimum inhibitory concentration required for inhibition of microbial growth in Salmonella schottmuelleri; format: functional; method in brief: as §1
Escherichia coli = experiment: The compound was tested for minimum inhibitory concentration required for inhibition of microbial growth in Escherichia coli at the Upjohn culture; format: functional; method in brief: as §1
Staphylococcus aureus [5] = experiment: The compound was tested for minimum inhibitory concentration required for inhibition of microbial growth in staphylococcus aureus at the Upjohn culture 6685; format: functional; method in brief: as §1
Streptococcus pneumoniae = experiment: The compound was tested for minimum inhibitory concentration required for inhibition of microbial growth in Streptococcus pneumoniae at the Upjohn culture; format: functional; method in brief: as §1
Enterococcus faecalis = experiment: The compound was tested for minimum inhibitory concentration required for inhibition of microbial growth in Enterococcus faecalis at the Upjohn culture; format: functional; method in brief: as §1
Saccharomyces cerevisiae [6] = experiment: The compound was tested for inhibition of Polyphenylalanine synthesis in Saccharomyces cerevisiae ribosome system at concentration of 1*10e-3 M; values are per cent of control
Pseudomonas aeruginosa [7] = experiment: The compound was tested for minimum inhibitory concentration required for inhibition of microbial growth in Pseudomonas aeruginosa at the Upjohn culture 6676; format: functional; method in brief: as §1
Saccharomyces cerevisiae [8] = experiment: The compound was tested for inhibition of Polyphenylalanine synthesis in Saccharomyces cerevisiae ribosome system at concentration of 1*10e-5 M; values are per cent of control
Saccharomyces cerevisiae [9] = experiment: The compound was tested for inhibition of Polyphenylalanine synthesis in Saccharomyces cerevisiae ribosome system at concentration of 1*10e-4 M; values are per cent of control
Rattus norvegicus [10] = organism: Rattus norvegicus; experiment: The compound was tested for inhibition of Puromycin reaction with hybrid antibiotics in a rat liver ribosome system concentrations at 1*10e-3 M; values are per cent of control
Rattus norvegicus [11] = organism: Rattus norvegicus; experiment: The compound was tested for inhibition of Puromycin reaction with hybrid antibiotics in a rat liver ribosome system concentrations of 2*10e-4 M; values are per cent of control
Rattus norvegicus [12] = organism: Rattus norvegicus; experiment: The compound was tested for inhibition of Puromycin reaction with hybrid antibiotics in a rat liver ribosome system concentrations at 1*10e-3 M; values are per cent of control; remark: listed apart in the source
Rattus norvegicus [13] = organism: Rattus norvegicus; experiment: The compound was tested for inhibition of Puromycin reaction with hybrid antibiotics in a rat liver ribosome system concentrations of 2*10e-4 M; values are per cent of control; remark: listed apart in the source

SMILES	MIC (Staphylococcus aureus [1]) [µg/mL]	MIC (Klebsiella pneumoniae) [µg/mL]	MIC (Pseudomonas aeruginosa [2]) [µg/mL]	MIC (Staphylococcus aureus [3]) [µg/mL]	MIC (Streptococcus pyogenes) [µg/mL]	MIC [4] [µg/mL]	MIC (Escherichia coli) [µg/mL]	MIC (Staphylococcus aureus [5]) [µg/mL]	MIC (Streptococcus pneumoniae) [µg/mL]	MIC (Enterococcus faecalis) [µg/mL]	level, % of control (Saccharomyces cerevisiae [6]) [%]	MIC (Pseudomonas aeruginosa [7]) [µg/mL]	level, % of control (Saccharomyces cerevisiae [8]) [%]	level, % of control (Saccharomyces cerevisiae [9]) [%]	level, % of control (Rattus norvegicus [10]) [%]	level, % of control (Rattus norvegicus [11]) [%]	level, % of control (Rattus norvegicus [12]) [%]	level, % of control (Rattus norvegicus [13]) [%]
CCCC1CC(C(=O)NC(CO)C(O)c2ccc([N+](=O)[O-])cc2)N(C)C1 (centres undefined)	> 800	800 (≈ 2190 µM)	> 800	800 (≈ 2190 µM)	200 (≈ 547 µM)	> 800	> 800	800 (≈ 2190 µM)										
CSC1OC(C(NC(=O)C(Cl)Cl)C(C)O)C(O)C(O)C1O (centres undefined)	50 (≈ 137 µM)	> 400	> 400	50 (≈ 137 µM)	6.25 (≈ 17.2 µM)	> 400	> 400	> 400	25 (≈ 68.6 µM)	> 400	96.8	> 400	97.3	90.9				
Cc1nc(O)nc(O)c1/C=C/C(=O)N[C@H]1[C@@H](O)[C@H](n2cnc3c(N(C)C)ncnc32)O[C@@H]1CO											95.7		106	95.8	76	69		
CSC1OC(C(NC(=O)/C=C/c2c(C)nc(O)nc2O)C(C)O)C(O)C(O)C1O (centres undefined)	> 400	> 400	> 400	> 400	> 400	> 400	> 400	> 400	> 400	> 400	93.4	> 400	101	97.7			91	90
O=C(N[C@H](CO)[C@H](O)c1ccc([N+](=O)[O-])cc1)C(Cl)Cl [CHLORAMPHENICOL]	50 (≈ 155 µM)	3.12 (≈ 9.66 µM)	100 (≈ 309 µM)	6.25 (≈ 19.3 µM)	3.12 (≈ 9.66 µM)	6.25 (≈ 19.3 µM)	3.12 (≈ 9.66 µM)	6.25 (≈ 19.3 µM)	3.12 (≈ 9.66 µM)	6.25 (≈ 19.3 µM)		200 (≈ 619 µM)						
CSC[S@@+]([O-])CC(CO)NC(=O)/C=C/c1c(C)[nH]c(=O)[nH]c1=O (some centres undefined)											15.5		44.1	30.3				
Cc1nc(O)nc(O)c1/C=C/C(=O)NC(CO)C(O)c1ccc([N+](=O)[O-])cc1 (centres undefined)	> 400	> 400	> 400	> 400	50 (≈ 128 µM)	> 400	> 400	> 400	> 400	> 400		> 400						
CCC[C@@H]1C[C@@H](C(=O)N[C@@H]([C@H]2O[C@H](SC)[C@H](O)[C@@H](O)[C@H]2O)[C@@H](C)O)N(C)C1 [LINCOMYCIN]	0.78 (≈ 1.92 µM)	400 (≈ 984 µM)	> 400	0.78 (≈ 1.92 µM)	0.2 (≈ 0.492 µM)	> 800	> 400	> 400	0.78 (≈ 1.92 µM)	50 (≈ 123 µM)		> 400						
